The values that follow come from ChEMBL document CHEMBL2021906, “A synthetic chalcone as a potent inducer of glutathione biosynthesis” (J Med Chem, 2012).

Each structure is given as a SMILES string. Active and inactive are the calls of the source. The calls are words filed in the database; no cut-off is given here.

In general, IC50 refers to the concentration that gives 50% inhibition.

In test [1] the test system is MCF7. Kind of test: Increase in intracellular GSH level in human MCF7 cells expressing antioxidant response element at 10 uM after 24 hrs by HPLC analysis in presence of GCL inhibitor buthionine sulfoximine. It is filed as functional, cell-based.
Test [2] has as its system MCF7. Kind of test: Increase in intracellular GSH level in human MCF7 cells expressing antioxidant response element at 10 uM after 24 hrs by HPLC analysis. In kind it is functional, cell-based. A digest of the protocol: (§1)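 In 24-well plates, AREc32 cells were treated with 10 μM for 6 or 24 h. Cells were PBS-washed, sonicated, and acidified with meta-phosphoric acid (1% v/v final), then centrifuged. GSH in the supernatant was quantified by reverse-phase HPLC with electrochemical detection (pH 3 sodium phosphate/0.9% methanol mobile phase). Results are expressed as % of untreated control, n = 3.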

For test [3], the system named is MCF7. In words: Increase in intracellular GSH level in human MCF7 cells expressing antioxidant response element at 10 uM after 6 hrs by HPLC analysis relative to control. In kind it is functional. The essentials: as §1
Test [4] relates to MCF7. In words: Increase in intracellular GSH level in human MCF7 cells expressing antioxidant response element at 10 uM after 24 hrs by HPLC analysis relative to control. In kind it is functional. A digest of the protocol:
as §1

For test [5], the system named is MCF7. In words: Increase in GCLM level in human MCF7 cells expressing antioxidant response element at 20 uM after 6 hrs by SDS-PAGE immunoblotting technique. It is filed as functional, cell-based. A digest of the protocol:
(§2)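 AREc32 cells in six-well plates were treated with 20 μM for 6 h, then PBS-washed, sonicated in PBS, and the cleared supernatant concentrated by evaporation. GCL holoenzyme was immunoblotted after native PAGE; GCLC and GCLM after SDS PAGE. α-GAPDH served as internal standard. The experiment was repeated once.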
(Immunoblotting shows a protein as a band on a membrane.)

Test [6] relates to MCF7. Kind of test: Increase in GCL holoenzyme formation in human MCF7 cells expressing antioxidant response element at 20 uM after 24 hrs by native-PAGE immunoblotting technique. In kind it is functional, cell-based.
Test [7] relates to MCF7. Kind of test: Cytotoxicity against human MCF7 cells expressing antioxidant response element assessed as LDH release after 48 hrs. In kind it is cell-based. Particulars: MCF7, 48 h. A digest of the protocol:
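MCF-7/AREc32 cells (ARE-luciferase reporter line; DMEM low glucose, 10% FBS, pen/strep, Geneticin, 37 °C, 5% CO2) exposed to 0–60 μM for 48 h. LDH activity measured in medium and cell lysate via NADH consumption at 340 nm after pyruvate addition. Percent LDH release = supernatant/(supernatant + lysate) × 100. n = 3.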
For orientation: Release of lactate dehydrogenase indicates damage to the cell membrane.

Test [8] deals with MCF7. Kind of test: Increase in GCL holoenzyme formation in human MCF7 cells expressing antioxidant response element at 20 uM after 6 hrs by native-PAGE immunoblotting technique. In kind it is functional, cell-based. A digest of the protocol: as §2
The test system of test [9] is MCF7. In words: Increase in GCLC level in human MCF7 cells expressing antioxidant response element at 20 uM after 6 hrs by SDS-PAGE immunoblotting technique. In kind it is functional, cell-based. The essentials: as §2
The target of test [10] is T1, Nuclear factor erythroid 2-related factor 2 (Homo sapiens) (UniProt Q16236).
T1 sequence (whole entry): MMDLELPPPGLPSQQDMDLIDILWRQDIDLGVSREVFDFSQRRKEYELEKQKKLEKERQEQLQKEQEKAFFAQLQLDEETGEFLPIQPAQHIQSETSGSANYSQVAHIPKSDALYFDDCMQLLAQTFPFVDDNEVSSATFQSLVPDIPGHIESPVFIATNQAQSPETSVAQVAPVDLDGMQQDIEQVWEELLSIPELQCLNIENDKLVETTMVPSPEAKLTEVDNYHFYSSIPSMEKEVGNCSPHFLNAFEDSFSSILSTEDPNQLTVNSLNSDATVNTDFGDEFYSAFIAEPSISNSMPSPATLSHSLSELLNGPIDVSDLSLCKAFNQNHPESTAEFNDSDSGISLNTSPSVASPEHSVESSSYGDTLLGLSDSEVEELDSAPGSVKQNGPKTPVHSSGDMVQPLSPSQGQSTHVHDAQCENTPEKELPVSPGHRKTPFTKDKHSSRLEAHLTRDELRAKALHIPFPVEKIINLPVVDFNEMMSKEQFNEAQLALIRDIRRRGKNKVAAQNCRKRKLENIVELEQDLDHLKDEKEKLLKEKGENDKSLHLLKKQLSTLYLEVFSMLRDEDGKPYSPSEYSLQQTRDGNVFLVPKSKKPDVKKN
In words: Induction of Nrf2 transcriptional activity in human MCF7 cells antioxidant response element at 5 uM after 18 hrs by luciferase reporter gene assay in presence of JNK inhibitor SP600125. In kind it is cell-based. On the technique in general: In a reporter assay the amount or activity of a reporter protein is the signal.

Test [11] deals with T1, Nuclear factor erythroid 2-related factor 2 (Homo sapiens). Kind of test: Induction of Nrf2 transcriptional activity in human MCF7 cells antioxidant response element at 5 uM after 18 hrs by luciferase reporter gene assay in presence of p38 MAPK inhibitor SB203580. It is filed as cell-based.
Test [12] shares this target. Kind of test: Induction of Nrf2 transcriptional activity in human MCF7 cells antioxidant response element at 5 uM after 18 hrs by luciferase reporter gene assay relative to sulforaphane. In kind it is cell-based. The essentials:
(§3)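 AREc32 cells (stable ARE-driven firefly luciferase) grown in 12-well plates to ~60% confluence were exposed to 5 μM for 18 h, alongside sulforaphane or tBHQ at 5 μM. Cells were lysed and centrifuged, and luciferase activity was read on a luminometer using an enhanced luciferase kit. n = 4.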

The target is the same in test [13]. Kind of test: Induction of Nrf2 transcriptional activity in human MCF7 cells antioxidant response element at 5 uM after 18 hrs by luciferase reporter gene assay relative to 2,5-DHC. It is filed as cell-based. A digest of the protocol: as §3
Test [14] deals with MCF7. In words: Increase in intracellular GSH level in human MCF7 cells expressing antioxidant response element at 10 uM after 24 hrs in presence of JNK inhibitor SP600125. In kind it is functional, cell-based. The essentials: (§4)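 AREc32 cells received 10 μM for 24 h along with 20 μM buthionine sulfoximine, SP600125, SB203580 or MnTDE-1,3-IP5+. Intracellular GSH was measured by HPLC with electrochemical detection after sonication and meta-phosphoric acid extraction. n = 3, with group differences tested at P < 0.05.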

In test [15] the test system is MCF7. Kind of test: Increase in intracellular GSH level in human MCF7 cells expressing antioxidant response element at 10 uM after 24 hrs in presence of catalytic antioxidant MnTDE-1,3IP5+. In kind it is functional, cell-based. A digest of the protocol: as §4
Test [16] concerns the target T1, Nuclear factor erythroid 2-related factor 2 (Homo sapiens). Kind of test: Induction of Nrf2 transcriptional activity in human MCF7 cells antioxidant response element at 5 uM after 18 hrs by luciferase reporter gene assay in presence of catalytic antioxidant MnTDE-1,3-IP5+. It is filed as cell-based.
Test [17] shares this target. Kind of test: Induction of Nrf2 transcriptional activity in human MCF7 cells antioxidant response element at 5 uM after 18 hrs by luciferase reporter gene assay relative to tert-butylhydroquinone. It is filed as cell-based. The essentials: as §3
Test [18] concerns MCF7. In words: Increase in intracellular GSH level in human MCF7 cells expressing antioxidant response element at 10 uM after 24 hrs in presence of p38 MAPK inhibitor SB203580. In kind it is functional, cell-based. The essentials:
as §4

Turning to `C[S+]([O-])CCCCN=C=S` (racemic), the outcome in [1] was inactive. The outcome in test [2] was Active.

In the case of `COc1cccc(O)c1C(=O)/C=C/c1c(Cl)cccc1Cl`, the results for the Activity in [3] and in [4] were 88% and 183%, respectively.

For `O=C(/C=C/c1ccccc1)c1cc(O)ccc1O`, the result in [5], in [6], in [1] and in test [9] was inactive. Also, the half-maximal inhibitory concentration (IC50) in test [7] was determined as 33 µM. Moreover, the Activity is 82% in test [3] and 177% in test [4]. For the same compound, the outcome in test [8] was Active.

For the compound `COc1cccc(OC)c1C(=O)/C=C/c1c(Cl)cccc1Cl`, the Activity was 122% in test [3] and 256% in test [4].

Take `COc1cccc(OC)c1C(=O)/C=C/c1ccccc1Cl`: the Activity in test [3] worked out at 105%; in test [4] it was 211%.

As for `COc1cccc(OC)c1C(=O)/C=C/c1cccc(Cl)c1`, the Activity in [3] is reported as 88%; in [4] it was 165%.

`COc1ccc(C(=O)/C=C/c2cccc(OC)c2OC)c(O)c1`: the Activity in test [3] is 100%; in test [4], 174%.

On to `COc1ccc(C(=O)/C=C/c2ccccc2Cl)c(OC)c1`, for which the Activity in test [3] is reported as 109%; in test [4] it was 232%.

Turning to `CC(C)(C)c1cc(O)ccc1O`, the result in [1] was inactive. The result in test [2] was Active.

Take `COc1cccc(OC)c1C(=O)/C=C/c1ccccc1[N+](=O)[O-]`: the figures for the Activity in test [3] and in test [4] were 106% and 204%, respectively.

For `COc1ccc(C(=O)/C=C/c2c(OC)cc(OC)cc2OC)c(O)c1`, in test [1], the outcome was inactive. For the same compound, the results for the Activity in test [3] and in test [4] were 91% and 104%, respectively.

Take `COc1cccc(OC)c1/C=C/C(=O)c1ccccc1`: the Activity was determined as 111% in test [3] and 189% in [4].

For `COc1ccc(C(=O)/C=C/c2cc(OC)ccc2OC)c(O)c1`, the Activity was found to be 100% in test [3] and 153% in [4].

For the compound `COc1cc(OC)c(C(=O)/C=C/c2ccccc2)c(OC)c1`, the Activity in [3] turned out to be 91%; in [4], 209%.

Regarding `COc1cc(O)c(C(=O)/C=C/c2c(F)cccc2F)c(OC)c1`, the Activity in test [3] is recorded as 135%; in test [4], 226%.

As to `COc1cc(O)c(C(=O)/C=C/c2ccccc2)c(OC)c1` [FLAVOKAWAIN B], the Activity in test [3] turned out to be 101%; in [4], 191%.

For the compound `COc1cc(O)c(C(=O)/C=C/c2ccccc2Cl)c(OC)c1`, the outcome in [10], in [5], in [1], in [16] and in test [9] was inactive. Further, the outcome in test [11], in [14], in test [2], in test [15], in test [8] and in [18] was Active. The Ratio in test [12] worked out at 4; in [13], 4; in test [17] it was 10. For the same compound, the half-maximal inhibitory concentration (IC50) in test [7] was found to be 25 µM. In addition, the Activity is reported as 107% in test [3] and 299% in test [4].

Take `COc1cc(O)c(C(=O)/C=C/c2c(Cl)cccc2Cl)c(OC)c1`: the Activity in test [3] came to 119%; in test [4], 250%.

`COc1cccc(OC)c1C(=O)/C=C/c1ccccc1`: the values for the Activity in test [3] and in test [4] were 87% and 158%, respectively.

On to `COc1ccc(C(=O)/C=C/c2c(Cl)cccc2Cl)c(O)c1`, for which the Activity in test [3] was found to be 107%; in test [4], 193%.

Consider `COc1ccc(C(=O)/C=C/c2cccc(F)c2)c(OC)c1`, for which the Activity in test [3] came to 78%; in [4], 173%.

For the compound `COc1cccc(OC)c1/C=C/C(=O)c1c(Cl)cccc1Cl`, the results for the Activity in [3] and in test [4] were 93% and 120%, respectively.

`COc1ccc(C(=O)/C=C/c2c(OC)cccc2OC)c(O)c1`: the Activity in test [3] was determined as 90%; in [4], 231%.

With `COc1cccc(OC)c1C(=O)/C=C/c1ccc(F)cc1F`, the Activity is given as 104% in [3] and 182% in test [4].

As for `O=C(/C=C/c1ccccc1)c1ccccc1` [CHALCONE], the Activity in test [3] was 103%; in test [4], 115%.

As to `COc1cccc(OC)c1C(=O)/C=C/c1ccccc1F`, the values for the Activity in [3] and in test [4] were 103% and 195%, respectively.

In the case of `COc1cc(OC)c(C(=O)/C=C/c2c(F)cccc2F)c(OC)c1`, the Activity in test [3] worked out at 118%; in [4], 223%.

In the case of `COc1cc(OC)c(C(=O)/C=C/c2c(Cl)cc(Cl)cc2Cl)c(OC)c1`, the Activity is given as 119% in test [3] and 246% in test [4].

Turning to `O=C(/C=C/c1c(Cl)cccc1Cl)c1ccccc1O`, the Activity in test [3] was 108%; in [4], 180%.

For the compound `COc1ccc(C(=O)/C=C/c2ccc(OC)cc2OC)c(O)c1`, the values for the Activity in test [3] and in [4] were 114% and 160%, respectively.

Regarding `COc1cc(OC)c(/C=C/C(=O)c2ccc(Cl)c(Cl)c2)c(OC)c1`, the Activity in [3] worked out at 98%; in test [4], 88%.

With `COc1cccc(OC)c1C(=O)/C=C/c1cccc(F)c1`, the figures for the Activity in [3] and in test [4] were 82% and 171%, respectively.
